Consider six compounds from ChEMBL document CHEMBL1135464, “3-Aryl-2-quinolone derivatives: synthesis and characterization of in vitro and in vivo antitumor effects with emphasis on a new therapeutical target connected with cell migration” (J Med Chem, 2002).

Active and inactive are the calls of the source. No cut-off for these calls is given here.

In series [1] the test system is A-427. Briefly: Cytotoxicity against A-427 nonsmall lung cell line using MTT colorimetric assay. It is filed as functional, cell-based. The note with it: Homo sapiens. In outline: (§1)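 Human tumour lines from ATCC were grown at 37 °C in sealed dishes in MEM with 5% FCS. Cells were seeded at 40000 cells/mL in 96-well plates and left 24 h to plate. Each drug was then tested at six concentrations from 10^-5 to 10^-9 M. Growth was read by colorimetric MTT assay.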
(In general: Tetrazolium dyes change colour on reduction, which living cells bring about.)

Series [2] concerns A549. Briefly: Cytotoxicity against A549 nonsmall lung cell line using MTT colorimetric assay. The settings on record: Homo sapiens. In kind it is functional, cell-based. A digest of the protocol: as §1
The subject of series [3] is A 172. As to the kind of experiment: Cytotoxicity against A-172 glioblastomas using MTT colorimetric assay. It is filed as functional, cell-based. The settings on record: Homo sapiens. A digest of the protocol:
as §1

A short description of series [4]: Evaluated in vivo for maximum tolerated dose and found to be nontoxic. In kind it is ADME, organism-based.
The test system of series [5] is HCT-15. Briefly: Cytotoxicity against HCT-15 colon cell line using MTT colorimetric assay. In kind it is functional, cell-based. The note with it: Homo sapiens. A digest of the protocol: as §1
The test system of series [6] is J82. Briefly: Cytotoxicity against J82 bladder cell lines using MTT colorimetric assay. In kind it is functional, cell-based. The settings on record: Homo sapiens. A digest of the protocol: as §1
The test system of series [7] is LoVo. As to the kind of experiment: Cytotoxicity measured on LoVo colon cell line using MTT colorimetric assay. In kind it is functional, cell-based. The note with it: Homo sapiens. In outline:
as §1

In series [8] the test system is PC-3. Briefly: Cytotoxicity against prostate cell line PC-3 using MTT colorimetric assay. It is filed as functional, cell-based. The settings on record: Homo sapiens. In outline: as §1
The subject of series [9] is T-24. As to the kind of experiment: Cytotoxicity against T24 bladder cell lines using MTT colorimetric assay. It is filed as functional, cell-based. The settings on record: Homo sapiens. A digest of the protocol: as §1
The subject of series [10] is U373 MG. As to the kind of experiment: Cytotoxicity against U-373 MG glioblastomas using MTT colorimetric assay. In kind it is functional, cell-based, U-373MG ATCC. The settings on record: Homo sapiens. In outline: as §1
In series [11] the test system is T47D. Briefly: Cytotoxicity against Breast cancer cell line T-47D using MTT colorimetric assay at 1x 10 E-5. The note with it: Homo sapiens. In kind it is functional, cell-based. A digest of the protocol:
as §1

Series [12] has as its system U-87 MG. As to the kind of experiment: Cytotoxicity against U-87 MG glioblastomas using MTT colorimetric assay. In kind it is functional, cell-based, U-87MG ATCC. The settings on record: Homo sapiens. A digest of the protocol:
as §1

Series [13] has as its system MCF7. Briefly: Cytotoxicity against Breast cancer cell line MCF-7 using MTT colorimetric assay. It is filed as functional, cell-based. The note with it: Homo sapiens. A digest of the protocol: as §1
For series [14], the system named is HCT-15. Briefly: Cytotoxicity against HCT-15 colon cell line using MTT colorimetric assay at 1x 10 E-5. It is filed as functional, cell-based. The settings on record: Homo sapiens. A digest of the protocol:
as §1

The test system of series [15] is T47D. Briefly: Cytotoxicity against Breast cancer cell line T-47D using MTT colorimetric assay. In kind it is functional, cell-based. The note with it: Homo sapiens. A digest of the protocol: as §1
In series [16] the test system is A-427. Briefly: Cytotoxicity against A-427 nonsmall lung cell line using MTT colorimetric assay; NE is no effect at 1x 10 E-5. In kind it is functional, cell-based. The note with it: Homo sapiens. In outline:
as §1

Series [17] concerns A549. Briefly: Cytotoxicity against A549 nonsmall lung cell line using MTT colorimetric assay; NE is no effect at 1x 10 E-5. It is filed as functional, cell-based. The settings on record: Homo sapiens. In outline:
as §1

The test system of series [18] is A 172. Briefly: Cytotoxicity against A-172 glioblastomas using MTT colorimetric assay; NE is no effect at 1x 10 E-5. It is filed as functional, cell-based. The note with it: Homo sapiens. In outline: as §1
In series [19] the test system is HCT-15. As to the kind of experiment: Cytotoxicity against HCT-15 colon cell line using MTT colorimetric assay; NE is no effect at 1x 10 E-5. It is filed as functional, cell-based. The note with it: Homo sapiens. A digest of the protocol:
as §1

Series [20] relates to J82. As to the kind of experiment: Cytotoxicity against J82 bladder cell lines using MTT colorimetric assay; NE is no effect at 1x 10 E-5. The settings on record: Homo sapiens. It is filed as functional, cell-based. A digest of the protocol:
as §1

The subject of series [21] is MCF7. Briefly: Cytotoxicity against Breast cancer cell line MCF-7 using MTT colorimetric assay; NE is no effect at 1x 10 E-5. It is filed as functional, cell-based. The note with it: Homo sapiens. A digest of the protocol:
as §1

For series [22], the system named is LoVo. As to the kind of experiment: Cytotoxicity against LoVo colon cell line using MTT colorimetric assay; NE is no effect at 1x 10 E-5. The note with it: Homo sapiens. In kind it is functional, cell-based. A digest of the protocol: as §1
Series [23] relates to PC-3. As to the kind of experiment: Cytotoxicity against prostate cell line PC-3 using MTT colorimetric assay; NE is no effect at 1x 10 E-5. In kind it is functional, cell-based. The note with it: Homo sapiens. A digest of the protocol: as §1
The test system of series [24] is T-24. As to the kind of experiment: Cytotoxicity against T24 bladder cell lines using MTT colorimetric assay; NE is no effect at 1x 10 E-5. The note with it: Homo sapiens. In kind it is functional, cell-based. A digest of the protocol: as §1
The test system of series [25] is U373 MG. As to the kind of experiment: Cytotoxicity against U-373 MG glioblastomas using MTT colorimetric assay; NE is no effect at 1x 10 E-5. In kind it is functional, cell-based. The note with it: Homo sapiens; U-373MG ATCC. A digest of the protocol:
as §1

Series [26] deals with T47D. As to the kind of experiment: Cytotoxicity against Breast cancer cell line T-47D using MTT colorimetric assay; NE is no effect at 1x 10 E-5. In kind it is functional, cell-based. The settings on record: Homo sapiens. In outline: as §1
Series [27] deals with U-87 MG. Briefly: Cytotoxicity against U-87 MG glioblastomas using MTT colorimetric assay; NE is no effect at 1x 10 E-5. It is filed as functional, cell-based. The settings on record: Homo sapiens; U-87MG ATCC. A digest of the protocol:
as §1

Series [28] relates to MCF7. As to the kind of experiment: Cytotoxicity against Breast cancer cell line MCF-7 using MTT colorimetric assay at 1x 10 E-5. In kind it is functional, cell-based. The settings on record: Homo sapiens. In outline: as §1

For the compound `COc1ccc(-c2cc3c(OC)ccc(OC)c3nc2O)cc1`, the concentration for half-maximal inhibition (IC50) in series [1], in [2], in series [3], in series [5], in series [6] and in series [7] was > 10 µM each time. Also, the concentration for half-maximal inhibition (IC50) in [8], in [9], in [10], in series [11], in [12] and in series [13] was > 10 µM throughout. The same compound had an MTD in [4] of 160 mg/kg.
In the case of `COC(=O)CCn1c(=O)c(-c2ccc(OC)cc2)cc2c(OC)cc(OC)cc21`, the IC50 in series [1], in [2], in [3], in series [14], in [6] and in series [7] was > 10 µM each time. Besides, the IC50 in series [8], in series [15], in [9], in series [10], in [12] and in [13] was > 10 µM each time. The same compound returned an MTD in [4] of 160 mg/kg.
Consider `COc1ccc(-c2cc3c(OC)cc(OC)cc3nc2S)cc1`, for which the Cytotoxicity entry in series [16], in series [17], in series [18], in [19], in series [20] and in [21] was “inactive” in each case. Also, the Cytotoxicity entry in series [22], in series [23], in series [24], in [25], in series [26] and in series [27] was “inactive” in each case. This compound also displayed an MTD in series [4] of 160 mg/kg.
Consider `COc1cc(OC)c2cc(-c3ccc(OCc4ccccc4)cc3)c(O)nc2c1`, for which the concentration for half-maximal inhibition (IC50) in series [1], in [2], in [3], in series [5], in [6] and in series [7] was > 10 µM throughout. Besides, the half-inhibitory concentration (IC50) in series [8], in series [15], in [9], in series [10], in series [12] and in series [13] was > 10 µM each time. Further, in series [4], the MTD was found to be 160 mg/kg.
`COc1cc(OC)c2cc(-c3ccc(OC(C)=O)cc3)c(=O)n(C)c2c1`: the IC50 in [1], in series [2], in [3], in [5], in series [6] and in series [7] was > 10 µM in each case. Further, the IC50 in series [8], in series [15], in series [9], in series [10], in series [12] and in series [13] was > 10 µM in each case. In addition, the MTD in series [4] was found to be 160 mg/kg.
Consider `CCN(CC)C(=O)Cn1c(=O)c(-c2ccc(OC)cc2)cc2c(OC)cc(OC)cc21`, for which the IC50 in series [1], in [2], in series [3], in series [5], in series [6] and in series [7] was > 10 µM throughout. Also, the IC50 in series [28], in series [8], in series [15], in series [9], in [10] and in series [12] was > 10 µM in each case. Further, the MTD in series [4] was 160 mg/kg.

As usually defined, the IC50 is the point on the concentration scale where inhibition reaches its midpoint. Higher therefore signals weaker potency in that assay. The term MTD denotes the highest dose tested that stayed within the study's limit of toxicity. A low value points to a narrow tolerated range.
